XBP1 UPR activ – activators of adaptive XBP1 UPR arm, primary screen, cell-based, CHO-XBP1 luciferase reporter, luminescence, uHTS | IRE1-XBP1 UPR activation; percent of tunicamycin response, DMSO as zero | activation, % at 20 µM | 0.33% of 330,000 active | AID 463104, 2010;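 active = versus positive control, 20 µM dose yields 30% or more activation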;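 note: 100% = tunicamycin at 10 µg/mL and 0% = DMSO only wells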
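Material: CHO cell line with stable XBP1 luciferase reporter; schedule: 16-18 h cell attachment at 37 °C, then 6 h compound exposure; signal: glow luminescence from Steady-Glo reagent; medium: serum-containing F12 medium, 10% FBS; benchmarks: tunicamycin 10 µg/mL and vehicle-only wells; read-out: percent activation relative to tunicamycin reference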
Mdm2 MdmX PPI – inhibitors of human Mdm2-MdmX association, primary screen, cell-based, luminescence, split luciferase, SaOS-2, uHTS; Protein Mdm4 (Homo sapiens) + E3 ubiquitin-protein ligase Mdm2 (Homo sapiens), …; 3% of 330,000 active; SaOS-2 split-luciferase Mdm2/MdmX complementation; inhibition, % at 8 µM; AID 485346, 2010;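 active = inhibition of at least 50% at 8 µM in the primary screen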
CHOP UPR activ – activators of apoptotic CHOP UPR arm, primary screen, cell-based, CHO-CHOP luciferase reporter, luminescence, uHTS; 0.34% of 330,000 active; UPR activation; percent of tunicamycin response over DMSO baseline; AID 449763, 2010; activation, % at 10 µM;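 active = at 10 µM dose, activation of 40% or more, normalized to positive control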;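 note: 100% = tunicamycin at 10 µg/mL and 0% = DMSO alone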
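Dosing – one dose, 10 µM in 0.5% DMSO · System – CHO-CHOP cells, stable luciferase reporter of PERK-eIF2a-CHOP signalling · Input – 500 cells/well · Control set – tunicamycin 10 µg/mL final as positive, DMSO-only wells as negative · Timing – 6 h compound treatment, 37 °C · Measure – % activation vs tunicamycin · Technique – luminescence read with Steady-Glo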
SKKanGAS inh – S. pyogenes SKKanGAS growth inhibitors in kanamycin, primary screen, streptokinase expression inhibitor project, SKKanGAS strain, BacTiter-Glo luminescence. 6 h. inhibition, % at 7.5 µM. 1.3% of 300,000 active;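 active = mean replicate score, as percent of positive control median, at least 50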;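 note: strain carries kanamycin resistance gene driven by streptokinase promoter and grows in 40 µg/ml kanamycin; loss of luminescence reflects streptokinase promoter inhibition or plain growth inhibition; 0% = median of DMSO wells and 100% = positive control at its reference dose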
CSC inhib – cancer stem cell viability inhibitors, primary screen, luminescence; cancer stem cell-like cells viability; inhibition, % at 7.5 µM; 1.1% of 300,000 active; AID 2717, 2010; in the data active = inhibition above about 75%; tested in HMLE shEcad cells
Beta cell apopt – inhibitors of cytokine-induced beta cell apoptosis, primary screen, luminescence | protection from apoptosis, % (test concentration not listed) | AID 435005, 2010 | 0.8% of 300,000 active | INS-1E cytokine-induced death, ATP luminescence, 48 h; percent of positive-control rescue, neutral wells zero;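 active = Every replicate reaches about 75%, or at least half do and their mean reaches it too, limit read from the data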;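 note: 0% = cytokine-treated negative control wells and 100% = positive control rescue; higher means more ATP so stronger rescue from cytokine killing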
XBP1 UPR conf – IRE1-XBP1 UPR arm activators, confirmation, cell-based, CHO-XBP1 luciferase reporter, luminescence, single concentration; shares compounds with XBP1 UPR activ; activation, % at 20 µM; 63% of 1,000 active; AID 485299, 2010;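 active = reporter signal at least 30% of the positive control's activation in two or more of four replicate wells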;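 note: plate controls were DMSO negative control for no effect and tunicamycin 10 µg/mL positive control for full effect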
Mdm2-MdmX conf – Mdm2-MdmX complex disruptors, retested hits, confirmation, luminescence, single concentration; 55% of 10,000 active; Mdm2-MdmX binding, luminescent assay; inhibition, % at 8 µM; shares compounds with Mdm2 MdmX PPI; in the data active = inhibition above about 40%
FLuc counter – full-length luciferase signal inhibition, confirmation, counter-screen for Mdm2/MdmX interaction inhibitor project, cell-based, single concentration, SaOS-2; inhibition, % at 8 µM; AID 504607, 2011; SaOS-2 full-length luciferase counterscreen, luminescence; shares compounds with Mdm2 MdmX PPI; 77% of 6,200 active;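 active = mean inhibition at 8 µM reaching about 37%, which flags the compound as non-specific, limit read from the data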;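 note: p53-null SaOS-2 cells with luciferase driven by a doxycycline-inducible promoter; compound on cells about two nights before reading with doxycycline added after day one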
Starred values were filed as active, the others as inactive. Most compounds without a hit are left out; they make up all but 4.8% or so of the library.

How did COc1ccc(CN2CCCCCC2)cc1OC do in these assays?
XBP1 UPR activ: 3; Mdm2 MdmX PPI: -19; CHOP UPR activ: 1; SKKanGAS inh: 1; CSC inhib: -11; Beta cell apopt: -1

How did CN(C)C(=O)CN1CCN(Cc2cn(C)nc2-c2ccc3c(c2)OCCO3)CC1 do in these assays?
XBP1 UPR activ: -3; Mdm2 MdmX PPI: -22; CHOP UPR activ: 0; SKKanGAS inh: -1; CSC inhib: -3; Beta cell apopt: -2

What do the screens show for `O=S(=O)(/N=C(\Sc1ccc(Cl)cc1)c1ccccc1)c1ccccc1`?
XBP1 UPR activ: 43*; Mdm2 MdmX PPI: 15; CHOP UPR activ: 21; SKKanGAS inh: 3; CSC inhib: 15; Beta cell apopt: -17; XBP1 UPR conf: 3

How did CCC(C)(C)C1CCC2(CC1)NC(=O)N(CC(=O)N1CCN(S(=O)(=O)c3cc(C)ccc3C)CC1)C2=O (stereo not drawn) do in these assays?
XBP1 UPR activ: 81*; Mdm2 MdmX PPI: 82*; CHOP UPR activ: 4; SKKanGAS inh: 6; CSC inhib: 7; Beta cell apopt: 29; XBP1 UPR conf: 107*; Mdm2-MdmX conf: 37; FLuc counter: 89*

What do the screens show for `CCSc1ncc(Cl)c(C(=O)Nc2ccccc2OC)n1`?
XBP1 UPR activ: -2; Mdm2 MdmX PPI: 0; CHOP UPR activ: -1; SKKanGAS inh: -1; CSC inhib: 17

How did COCCCN(C(=O)CSCc1c(C)noc1C)c1c(N)n(Cc2ccccc2)c(=O)[nH]c1=O do in these assays?
XBP1 UPR activ: 0; Mdm2 MdmX PPI: 16; CHOP UPR activ: -1; SKKanGAS inh: 0; CSC inhib: -8; Beta cell apopt: 2

How did CC(=O)Nc1cccc(NC(=O)CSc2ccc(-c3ccccn3)nn2)c1 do in these assays?
XBP1 UPR activ: -2; Mdm2 MdmX PPI: 21; CHOP UPR activ: 2; SKKanGAS inh: 7; CSC inhib: 0; Beta cell apopt: 1

How did Cc1cc2nc(CCN3CCOCC3)n(S(=O)(=O)c3ccc(C(C)(C)C)cc3)c2cc1C do in these assays?
XBP1 UPR activ: 32*; Mdm2 MdmX PPI: 52*; CHOP UPR activ: 15; SKKanGAS inh: 15; CSC inhib: 55; Beta cell apopt: -5; XBP1 UPR conf: 0; Mdm2-MdmX conf: 25

How did Cc1cc(NC(=O)CSc2nc3sc(C)c(C)c3c(=O)n2C2CCCC2)no1 do in these assays?
XBP1 UPR activ: 58*; Mdm2 MdmX PPI: 40; CHOP UPR activ: 4; SKKanGAS inh: 7; CSC inhib: 11; Beta cell apopt: 39; XBP1 UPR conf: 54*

Results for Cc1ccc(-n2ncc3c(SCC(N)=O)ncnc32)cc1C ?
XBP1 UPR activ: -1; Mdm2 MdmX PPI: -11; CHOP UPR activ: 9; SKKanGAS inh: -2

What do the screens show for `COc1ccc(S(=O)(=O)Cc2ccc(C(=O)NCc3ccccc3)o2)cc1`?
XBP1 UPR activ: -8; Mdm2 MdmX PPI: -4; CHOP UPR activ: -1; SKKanGAS inh: -2; CSC inhib: 7; Beta cell apopt: -1

What do the screens show for `CCOc1ccc(-n2c(SCC(=O)Nc3nccs3)nc3c(c2=O)SCC3)cc1`?
XBP1 UPR activ: 75*; Mdm2 MdmX PPI: 59*; CHOP UPR activ: 12; SKKanGAS inh: 2; CSC inhib: 12; Beta cell apopt: 17; XBP1 UPR conf: 9; Mdm2-MdmX conf: 17

How did Cc1ccc(-c2[nH]ncc2/C=N/n2c(COc3ccccc3)nc3ccccc3c2=O)cc1 do in these assays?
XBP1 UPR activ: 37*; Mdm2 MdmX PPI: 82*; CHOP UPR activ: 5; SKKanGAS inh: 34; CSC inhib: 21; Beta cell apopt: 41; XBP1 UPR conf: 45*; Mdm2-MdmX conf: 46*; FLuc counter: 56*

What do the screens show for `Cc1ccc(OCc2nnc(SCC(=O)Nc3nccs3)n2-c2ccccc2)cc1C`?
XBP1 UPR activ: 35*; Mdm2 MdmX PPI: 55*; CHOP UPR activ: 9; SKKanGAS inh: -4; CSC inhib: -13; Beta cell apopt: 3; XBP1 UPR conf: 15; Mdm2-MdmX conf: 25

What do the screens show for `O=C(NC1CCN(Cc2ccccc2)C1)c1cc(COc2ccc(F)cc2F)on1` (stereo not drawn)?
XBP1 UPR activ: -3; Mdm2 MdmX PPI: 11; CHOP UPR activ: -3; SKKanGAS inh: -2; CSC inhib: -6; Beta cell apopt: 20

What do the screens show for `CC(C)Oc1cccc(C2NC(=O)c3ccccc3O2)c1` (stereo not drawn)?
XBP1 UPR activ: 2; Mdm2 MdmX PPI: 20; CHOP UPR activ: 6; SKKanGAS inh: -2; CSC inhib: -24; Beta cell apopt: -4

Results for CCC[C@@H](CNC)NC[C@H](Cc1ccccc1)NCCCCc1ccccc1 ?
XBP1 UPR activ: 46*; Mdm2 MdmX PPI: 97*; CHOP UPR activ: 10; SKKanGAS inh: 8; CSC inhib: 133*; Beta cell apopt: 19; XBP1 UPR conf: 25; Mdm2-MdmX conf: 83*; FLuc counter: 55*

How did Cn1c2ccccc2c2cc([N+](=O)[O-])ccc21 do in these assays?
XBP1 UPR activ: -3; Mdm2 MdmX PPI: 18; CHOP UPR activ: 3; SKKanGAS inh: -6; CSC inhib: 3; Beta cell apopt: -1

Results for Nc1nc(NCC2CCCO2)nc(Nc2cccc(Cl)c2)c1[N+](=O)[O-] (stereo not drawn) ?
XBP1 UPR activ: 36*; Mdm2 MdmX PPI: 19; CHOP UPR activ: 1; SKKanGAS inh: -1; CSC inhib: 3; Beta cell apopt: 12; XBP1 UPR conf: 1
